Compound activity (PubChem BioAssay)
In the library only some 10% were active in any assay of this set; here they are far more common.
PMI act = activators of human phosphomannose isomerase; purified human PMI, coupled resazurin fluorescence, 20 min; hits give high values; 1 = vehicle control, 0 substrate-free wells; P34949; 0.005% of 190,000 active; activation factor at 20 µM; AID 1214;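 active means activation factor of 2 or more at 20 µM, relative to plate controls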
Target sequence (P34949 whole entry, looked up): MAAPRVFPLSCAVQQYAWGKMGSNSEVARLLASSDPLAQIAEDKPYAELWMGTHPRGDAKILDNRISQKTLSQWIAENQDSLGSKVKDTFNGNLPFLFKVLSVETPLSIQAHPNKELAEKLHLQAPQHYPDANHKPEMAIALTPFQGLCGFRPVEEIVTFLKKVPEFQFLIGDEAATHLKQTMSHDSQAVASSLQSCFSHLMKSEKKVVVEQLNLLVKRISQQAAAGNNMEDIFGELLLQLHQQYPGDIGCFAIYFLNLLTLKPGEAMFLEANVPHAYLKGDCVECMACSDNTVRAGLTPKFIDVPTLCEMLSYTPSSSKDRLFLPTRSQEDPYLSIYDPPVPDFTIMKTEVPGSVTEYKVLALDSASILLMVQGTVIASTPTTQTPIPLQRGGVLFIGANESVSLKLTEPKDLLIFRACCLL
WT yeast gro inh = growth inhibition of WT yeast, mitochondrial fusion screen. 2.1% of 190,000 active. mitochondrial fusion phenotypic screen, WT strain. AID 1362. inhibition, % at 10 µM; in the data active means inhibition above about 58%; tested in S. cerevisiae
Diaph act CS = activates diaphorase or chemically reduces, flagging diaphorase assay artifacts; AID 1229; Diaphorase/resazurin coupled assay, resorufin fluorescence, 16 min; hits give high values; 1 = vehicle wells, 0 = NADH-free wells; activation factor at 20 µM; 0.005% of 190,000 active;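 active means diaphorase activity raised at least twofold by the compound at 20 µM; inactive means activation factor below 2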
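Assay system: Purified diaphorase enzyme from Clostridium kluyveri | Amount: Enzyme 0.07 U/mL final | Dosing: Compound 20 µM once, DMSO 1% | Timing: 16 min reaction at room temperature | Detection: Fluorescence, excitation 544 nm and emission 590 nm | Evaluation: Higher resorufin formation from activation or reduction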
Lmaj promast = inhibitors of Leishmania major promastigote growth; Leishmania major promastigotes, resazurin fluorescence viability; inhibition, % at 10 µM; 9% of 200,000 active; AID 1063; in the data active means inhibition above about 50%;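 further: promastigotes grown with compound for 44 hours at 28 °C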
PMI act hi M6P = PMI (human) activation, high substrate; P34949; coupled PMI enzyme assay, resazurin fluorescence, 20 min; hits give high values; 1 = untreated enzyme, 0 = substrate-free blank; activation factor at 20 µM; 0.34% of 190,000 active;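 active means activation factor of 2 or more at 20 µM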
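Test system – human PMI in coupled enzyme assay · Timing – 20 min incubation at room temperature · Detection – Diaphorase-driven resazurin-to-resorufin fluorescence, excitation 544, emission 590 nm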
Each line names hits and unclear results; the compound was inactive in the other large screens.

COc1ccc2cc(C(c3nnnn3C3CCCC3)N3CCc4ccccc4C3)c(=O)[nH]c2c1 (stereo not drawn)	Lmaj promast 82
CC1(C)CC(=O)C2=C(C1)N=C1SCCC(=O)N1C2c1cccc([N+](=O)[O-])c1 (stereo not drawn)	none
C=C(C)CNC(=S)N/N=C/c1c(F)cccc1F	none
Cc1cccc(-c2noc(CCCC(=O)N3CCOCC3)n2)c1	none
CCN1CCN(S(=O)(=O)c2ccc3ccccc3c2)CC1	none
CC(NC(=O)c1ccc(Br)s1)c1ccncc1 (stereo not drawn)	none
Cc1ccc(-c2nn(-c3ccccc3)cc2C(N)=O)o1	none
O=[N+]([O-])c1ccc2nc(-c3ccccc3)cc(-c3ccccc3)c2c1	none
CNCc1cc(Br)c(OCC(=O)Nc2ccccc2OC)c(OC)c1	Lmaj promast 100
COc1cc(/C=C/C(=O)NC(C)C)ccc1OCc1ccccc1	none
Cc1ccc(S(=O)(=O)N(Cc2ccccc2)c2ccccc2C(=O)NCc2cccnc2)cc1	Lmaj promast 64.3
COc1ccc(C2=CC(=O)N(Nc3ccccc3)C2=O)cc1	none
Cc1ccc(C(=O)Nc2cc(Cl)ccc2N2CCCCC2)s1	WT yeast gro inh 68.2
O=C(CSc1nnc(-c2ccccc2)c(-c2ccccc2)n1)NC1CCS(=O)(=O)C1 (stereo not drawn)	none
C#Cc1ccc([C@@H]2C=C(C(=O)OCC=C)O[C@H](OCc3ccc(CO)cc3)C2)cc1	none
CCC(NC(=O)c1ccccc1NC(=O)c1ccccc1)C(=O)O (stereo not drawn)	Lmaj promast 64.6
O=C(Nc1ccc(OC(F)F)cc1)Nc1cccc(C(F)(F)F)c1	WT yeast gro inh 83.4
Cc1ccc(Cn2cnc3ccccc32)cc1	Lmaj promast 78
CCCCn1c2ccc(F)cc2c2nnc(NN)nc21	none
CCNc1ccccc(C(=O)/C=C/c2ccc3c(c2)OCO3)c1=O	Lmaj promast 63
Oc1ccc(Br)cc1/C=N/N1CCCCC1	Lmaj promast 52
CCO[C@@H]1OC(C(=O)NCc2ccccc2)=C[C@H](c2ccc(C(F)(F)F)cc2)[C@H]1CCCO	none
O=c1[nH]n(-c2cccc3cccnc23)c(=O)c2ccccc12	none
COc1ccccc1OCCN1C(=O)S/C(=C\c2ccco2)C1=O	Lmaj promast 55
COc1ccc(S(=O)(=O)N(Cc2ccccc2)c2ccccc2C(=O)Nc2ccccc2C(=O)NCc2ccco2)cc1	Lmaj promast 66.2
Cc1ccc(C(=O)NC(=C(Cl)Cl)S(=O)(=O)c2ccc(Cl)cc2)cc1	none
NC(=O)C1CCN(C(=S)NCCc2ccccc2)CC1	none
Cc1ccc(-n2c(-c3ccccc3)c[n+]3c2CCC3)cc1	Lmaj promast 97.6
CCOC(=O)c1c(NC(=O)COC(=O)C2CC2C)sc(C)c1C (stereo not drawn)	none
O=C(Cc1ccc([N+](=O)[O-])cc1)N1N=C(c2ccncc2)CC1(O)C(F)(F)F (stereo not drawn)	none
Cc1nn(CCCC(=O)Nc2cccnc2)c(C)c1[N+](=O)[O-]	none
O=C(NCc1ccccc1)c1ccc(COCC(F)(F)F)o1	none
Cc1nn(CC(=O)OCC(=O)Nc2ccccc2[N+](=O)[O-])c(C)c1[N+](=O)[O-]	Lmaj promast 64.9
Cc1ccccc1OCCCC(=O)NCc1ccco1	none
Cc1ccc(-c2cnc(NCc3cc4c(cc3[N+](=O)[O-])OCO4)n2C)cc1C	Lmaj promast 94.6
COc1cccc(C(=O)Nc2ccc(S(=O)(=O)Nc3cc(C)nc(C)n3)cc2)c1	none (no result: PMI act, Diaph act CS, PMI act hi M6P)
CC(c1ccccn1)N(Cc1ccco1)C(=S)Nc1cccc(F)c1 (stereo not drawn)	none
CCOC(=O)C1CCN(c2c(C(=O)c3ccccc3)cnc3ccc(Cl)cc23)CC1	WT yeast gro inh 75
O=C(CSc1ccc2c(c1)OCCO2)Nc1ccc(Br)cc1	Lmaj promast 67.0
CCOC(=O)c1cc(C(C)(C)C)oc1CNC(=O)c1c(C)oc2c1CCCC2	none
S=c1[nH]nc(-c2ccc3ccccc3n2)n1-c1ccccc1Cl	Lmaj promast 52.2
Cc1ccccc1CN(c1ccc(C(=O)Nc2ccccc2C(=O)NCc2ccco2)cc1)S(C)(=O)=O	Lmaj promast 81.3
COc1ccc(CCNC(=O)CSc2nnc(-c3ccc(F)cc3)c3ccccc23)cc1OC	Lmaj promast 65
Cc1ccc(NC(=S)Nc2cccc3cnccc23)cc1C	WT yeast gro inh 59
COc1ccc(CNc2oc(-c3cccc4ccccc34)nc2C#N)cc1	none
CCN1/C(=C/c2ccc3cc(C)ccc3[n+]2CC)Sc2cc(C)c(C)cc21	WT yeast gro inh 92, Lmaj promast 100
OCC1(Cc2ccccc2)CCN(Cc2ccc(C(F)(F)F)cc2)CC1	Lmaj promast 81
CSc1nncn1/N=C/c1ccc2c(c1)OCO2	WT yeast gro inh 64
CC(NCCOCCOc1ccccc1)c1ccccc1 (stereo not drawn)	none
COc1cc(/C=C/C(=O)c2ccc(C)c([N+](=O)[O-])c2)cc(OC)c1O	Lmaj promast 79.4
CC(C)NC(=S)NCc1cccs1	none
COc1cccc(NC(=S)Nc2cccnc2)c1	Lmaj promast 50.6
Nc1ccccc1Oc1ccc2ccccc2c1	none
CC(=O)c1cccc(CN2CCN(Cc3ccccc3)C(CCO)C2)c1 (stereo not drawn)	none
NNc1ncnc2scc(-c3ccc(Cl)cc3)c12	Lmaj promast 68
C[n+]1cccc(C(=O)NNC(=O)C23CC4CC(CC(C4)C2)C3)c1	none
CC(=O)COc1ncn(-c2ccccc2)n1	none
Cc1ccc2nc3c(c(N)c2c1)CCN3c1ccccc1	Lmaj promast 89
O=[N+]([O-])c1cc(S(=O)(=O)C(F)(F)F)ccc1Sc1nc2ccccc2s1	Lmaj promast 101
CCCCn1nc(C(=O)Nc2nc3c(s2)CCCC3)c2ccccc2c1=O	none
COc1ccc2[nH]c(=O)c(C(c3nnnn3C3CCCCC3)N3CCN(C)CC3)cc2c1 (stereo not drawn)	none
CCOC(=O)C1=C(C)N(CCCC(=O)NCc2ccc3c(c2)OCO3)C(=O)NC1c1ccc(Br)cc1 (stereo not drawn)	none
CC(NC(=O)C(c1ccccc1)c1ccccc1)C(=O)N1CCCCC1 (stereo not drawn)	Lmaj promast 52
OCC1(Cc2ccc(Cl)cc2)CCN(Cc2ccccc2F)CC1	Lmaj promast 57
COc1ccc(OC)c(S(=O)(=O)N2CCCc3ccccc32)c1	Lmaj promast 100
Oc1ccc(/C=N/Nc2cccc3cccnc23)c(O)c1	none
